Measurements reported in ChEMBL document CHEMBL3745687, “Synthesis and Biological Activity of 2-Methylene Analogues of Calcitriol and Related Compounds” (2015).
The source made the active and inactive calls. The calls are words filed in the database; no cut-off is given here.

Experiments:
[1] = system: Rattus norvegicus; experiment: Effect on bone calcium mobilization in weanling Sprague-Dawley rat assessed as serum calcium level at 260 pmol/day administered as 4 consecutive daily doses measured 24 hrs after last dose relative to control; type: functional
Procedure, shortened: (§1)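 Rats switched to a 0.47% Ca diet for 1 week, then 0.02% Ca diet for 2 weeks. Dosing started in the final week on the 0.02% Ca diet: four consecutive intraperitoneal doses about 24 h apart. Blood taken from the severed neck 24 h after the last dose. Serum calcium measured as the index of bone calcium mobilization.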

[2] = system: Rattus norvegicus; experiment: Effect on intestinal calcium transport in weanling Sprague-Dawley rat assessed as increase in ratio of serosal to mucosal calcium level at 780 pmol/day administered as 4 consecutive daily doses measured 24 hrs after last dose relative to control; type: functional
Procedure, shortened: (§2)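 Same rats, on 0.47% Ca diet for 1 week, then 0.02% Ca for 2 weeks. Four intraperitoneal doses about 24 h apart were given during the last week. 24 h after the final dose, the first 10 cm of intestine was taken for calcium transport measurement by the everted gut sac method.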

[3] = system: Rattus norvegicus; experiment: Effect on bone calcium mobilization in weanling Sprague-Dawley rat assessed as serum calcium level at 32 pmol/day administered as 4 consecutive daily doses measured 24 hrs after last dose relative to control; type: functional; procedure, shortened: as §1
[4] = system: Rattus norvegicus; experiment: Effect on bone calcium mobilization in weanling Sprague-Dawley rat assessed as serum calcium level at 7020 pmol/day administered as 4 consecutive daily doses measured 24 hrs after last dose relative to control; type: functional; procedure, shortened: as §1
[5] = system: Rattus norvegicus; experiment: Effect on intestinal calcium transport in weanling Sprague-Dawley rat assessed as increase in ratio of serosal to mucosal calcium level at 7020 pmol/day administered as 4 consecutive daily doses measured 24 hrs after last dose relative to control; type: functional; procedure, shortened: as §2
[6] = biological target: T1, Vitamin D3 receptor (Rattus norvegicus) (UniProt P13053); experiment: Induction of VDR transcriptional activity assessed as activation of 24-hydroxylase gene expression in rat ROS 17/2.8 cells after 16 hrs by luciferase reprter assay; type: cell-based
T1 sequence (whole entry): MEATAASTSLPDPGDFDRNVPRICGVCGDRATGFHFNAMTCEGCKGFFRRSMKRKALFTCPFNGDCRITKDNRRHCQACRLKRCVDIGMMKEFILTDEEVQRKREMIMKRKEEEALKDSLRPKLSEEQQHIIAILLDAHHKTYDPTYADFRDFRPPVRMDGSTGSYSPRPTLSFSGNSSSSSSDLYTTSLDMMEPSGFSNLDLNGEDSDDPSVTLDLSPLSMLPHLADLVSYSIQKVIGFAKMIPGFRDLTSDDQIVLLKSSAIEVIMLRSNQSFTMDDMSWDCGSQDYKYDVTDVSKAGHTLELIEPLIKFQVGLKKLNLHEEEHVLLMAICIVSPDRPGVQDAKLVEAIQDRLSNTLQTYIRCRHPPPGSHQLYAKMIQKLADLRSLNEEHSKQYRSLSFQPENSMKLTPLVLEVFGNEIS
Procedure, shortened: (§3)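 Rat osteosarcoma cells stably transfected with a 24-hydroxylase gene reporter plasmid; luciferase activity read across a dose range. ED50 is the concentration raising luciferase activity by 50%, taken from dose–response curves. Ratio line reports 1α,25-(OH)2D3 ED50 divided by analogue ED50.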

[7] = system: HL-60; experiment: Ratio of 1alpha,25-dihydroxyvitamin D3 ED50 to compound ED50 for induction of human HL60 promyelocytes differentiation to monocytes after 4 days by NBT reduction assay; type: functional
Procedure, shortened: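 HL-60 promyelocyte-to-monocyte differentiation scored as percentage of cells reducing nitro blue tetrazolium. Run in duplicate, repeated twice. ED50, the concentration giving 50% maturation, taken from dose–response curves; expressed as the average ratio of 1α,25-(OH)2D3 ED50 to analogue ED50.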

[8] = system: Rattus norvegicus; experiment: Effect on intestinal calcium transport in weanling Sprague-Dawley rat assessed as increase in ratio of serosal to mucosal calcium level at 87 pmol/day administered as 4 consecutive daily doses measured 24 hrs after last dose relative to control; type: functional; procedure, shortened: as §2
[9] = system: Rattus norvegicus; experiment: Effect on intestinal calcium transport in weanling Sprague-Dawley rat assessed as increase in ratio of serosal to mucosal calcium level at 260 pmol/day administered as 4 consecutive daily doses measured 24 hrs after last dose relative to control; type: functional; procedure, shortened: as §2
[10] = system: Rattus norvegicus; experiment: Effect on intestinal calcium transport in weanling Sprague-Dawley rat assessed as increase in ratio of serosal to mucosal calcium level at 32 pmol/day administered as 4 consecutive daily doses measured 24 hrs after last dose relative to control; type: functional; procedure, shortened: as §2
[11] = system: Rattus norvegicus; experiment: Effect on bone calcium mobilization in weanling Sprague-Dawley rat assessed as serum calcium level at 87 pmol/day administered as 4 consecutive daily doses measured 24 hrs after last dose relative to control; type: functional; procedure, shortened: as §1
[12] = system: Rattus norvegicus; experiment: Effect on intestinal calcium transport in weanling Sprague-Dawley rat assessed as increase in ratio of serosal to mucosal calcium level at 16 pmol/day administered as 4 consecutive daily doses measured 24 hrs after last dose relative to control; type: functional; procedure, shortened: as §2
[13] = system: Rattus norvegicus; experiment: Effect on bone calcium mobilization in weanling Sprague-Dawley rat assessed as serum calcium level at 780 pmol/day administered as 4 consecutive daily doses measured 24 hrs after last dose relative to control; type: functional; procedure, shortened: as §1
[14] = biological target: T1, Vitamin D3 receptor (Rattus norvegicus); experiment: Ratio of 1alpha,25-dihydroxyvitamin D3 ED50 to compound ED50 for VDR-mediated 24-hydroxylase gene expression in rat ROS 17/2.8 cells after 16 hrs by luciferase reprter assay; type: cell-based; procedure, shortened: as §3
[15] = system: Rattus norvegicus; experiment: Effect on bone calcium mobilization in weanling Sprague-Dawley rat assessed as serum calcium level at 16 pmol/day administered as 4 consecutive daily doses measured 24 hrs after last dose relative to control; type: functional; procedure, shortened: as §1
[16] = biological target: T1, Vitamin D3 receptor (Rattus norvegicus); experiment: Ratio of 1alpha,25-dihydroxyvitamin D3 Ki to compound Ki for full length recombinant rat vitamin D receptor by scintillation counting analysis
Procedure, shortened: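 Competitive binding against radiolabeled 1α,25-(OH)2D3 at 1 nM, with Kd of 0.2 nM used in Ki derivation from dose–response curves. Duplicate runs on two separate occasions. Reported as the average ratio of 1α,25-(OH)2D3 Ki to analogue Ki.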

[17] = system: Rattus norvegicus; experiment: Effect on bone calcium mobilization in weanling Sprague-Dawley rat assessed as serum calcium level at 2340 pmol/day administered as 4 consecutive daily doses measured 24 hrs after last dose relative to control; type: functional; procedure, shortened: as §1
[18] = system: Rattus norvegicus; experiment: Effect on intestinal calcium transport in weanling Sprague-Dawley rat assessed as increase in ratio of serosal to mucosal calcium level at 2340 pmol/day administered as 4 consecutive daily doses measured 24 hrs after last dose relative to control; type: functional; procedure, shortened: as §2

| Activity [6] | Ratio ED50 [14] | Ratio Ki [16] | SMILES | Activity [1] [mg/dL] | Ratio [2] | Activity [3] [mg/dL] | Activity [4] [mg/dL] | Ratio [5] | Ratio ED50 [7] | Ratio [8] | Ratio [9] | Ratio [10] | Activity [11] [mg/dL] | Ratio [12] | Activity [13] [mg/dL] | Activity [15] [mg/dL] | Activity [17] [mg/dL] | Ratio [18] |
| --- | --- | --- | --- | --- | --- | --- | --- | --- | --- | --- | --- | --- | --- | --- | --- | --- | --- | --- |
| Active | 10 | 1.1 | C=C1/C(=C\C=C2/CCC[C@]3(C)[C@@H]([C@@H](C)CCCC(C)(C)O)CC[C@@H]23)C[C@@H](O)C(=C)[C@@H]1O | 3.4 | 9.3 | 1.1 | 6 | 7.3 | 29 | 5.4 | 5 | 5 | 2.8 | 3 | 5.9 | 0.7 | – | – |
| Dose-dependent effect | 0.07 | 0.01 | C=C1/C(=C\C=C2/CCC[C@]3(C)[C@@H]([C@H](C)CCCC(C)C)CC[C@@H]23)C[C@@H](O)C(=C)[C@@H]1O | – | 5.8 | – | 6 | 6 | 0.07 | 4.6 | – | – | 0.9 | – | 3.8 | – | – | – |
| Active | – | – | C=C1/C(=C\C=C2/CCC[C@]3(C)[C@@H]([C@H](C)CCCC(C)(C)O)CC[C@@H]23)C[C@@H](O)C[C@@H]1O [CALCITRIOL] | – | 1.9 | – | – | – | – | 3.1 | – | – | 0.3 | – | 2.1 | – | – | – |
| Active | 5 | 1.1 | C=C1/C(=C/C=C2\CCC[C@]3(C)[C@@H]([C@@H](C)CCCC(C)(C)O)CC[C@@H]23)C[C@@H](O)C(=C)[C@@H]1O | 1.2 | 4.5 | 0 | – | – | 20 | 2.9 | 2.6 | 0.9 | 0.6 | – | 4 | – | – | – |
| – | 29 | 1 | C=C1[C@H](O)CC(=C/C=C2\CCC[C@]3(C)[C@@H]([C@@H](C)CCCC(C)(C)O)CC[C@@H]23)C[C@H]1O [DP001] | – | – | – | – | – | 25 | – | – | – | – | – | – | – | – | – |
| – | 1 | 2.5 | C=C1/C(=C/C=C2\CCC[C@]3(C)[C@@H]([C@H](C)CCCC(C)(C)O)CC[C@@H]23)C[C@@H](O)C(=C)[C@@H]1O | – | 1.2 | 0.3 | 2.2 | 3.2 | 0.4 | 2.1 | – | 2.3 | 0.5 | – | 1.3 | – | 2.2 | 3 |
| – | 1 | 1.4 | C=C1/C(=C\C=C2/CCC[C@]3(C)[C@@H]([C@H](C)CCCC(C)(C)O)CC[C@@H]23)C[C@@H](O)C(=C)[C@@H]1O | – | 5.2 | 1.4 | 7.3 | 9.2 | 0.7 | 5.1 | – | 2.4 | 2.2 | – | 5 | – | – | – |
| Dose-dependent effect | 0.07 | 0.01 | C=C1/C(=C\C=C2/CCC[C@]3(C)[C@@H]([C@@H](C)CCCC(C)C)CC[C@@H]23)C[C@@H](O)C(=C)[C@@H]1O | – | – | – | 4.8 | – | 0.7 | – | – | – | 0.4 | – | 3.3 | – | – | – |
